Screening results: PubChem BioAssay, several laboratories
Hits are enriched below; roughly 4% of the tested compounds scored in any of these assays.
TAAR1 ag = human TAAR1 agonism; CHO RD-HGA16 TAAR1, Fluo-8 calcium fluorescence; vehicle wells 0%, saturating PEA agonist 100%; activation, % at 3 µM; hit rate 0.99% among 360,000;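 active means activation above the mean activation of all test compounds in the run plus 3 SD, cut at about 38% in these data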
Target sequence (Q96RJ0 whole entry, looked up): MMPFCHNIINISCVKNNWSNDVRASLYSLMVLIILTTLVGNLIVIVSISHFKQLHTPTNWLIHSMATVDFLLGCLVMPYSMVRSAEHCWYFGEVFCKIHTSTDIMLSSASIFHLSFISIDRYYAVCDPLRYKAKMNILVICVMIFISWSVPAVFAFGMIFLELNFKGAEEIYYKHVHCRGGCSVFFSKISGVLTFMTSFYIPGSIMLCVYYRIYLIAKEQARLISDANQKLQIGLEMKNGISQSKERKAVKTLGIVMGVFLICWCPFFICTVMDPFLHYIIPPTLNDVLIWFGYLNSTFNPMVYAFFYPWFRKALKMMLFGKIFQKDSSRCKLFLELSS
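Assay system – CHO-derived RD-HGA16 cells with stable Gα16 and human TAAR1 · Compound dosing – one-point dosing at 3 µM (nominal) · Incubation – 17-24 h seeding, 75 min 37 °C dye, 30 min RT · Measured by – kinetic Fluo-8 calcium fluorescence · Control set – DMSO vehicle as 0%, PEA at EC100 as 100% · Repeats – single well for each compound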
TAAR1 antag = human TAAR1 antagonism; inhibition, % at 3 µM; CHO RD-HGA16 TAAR1, Fluo-8 calcium fluorescence, antagonist; hit rate 1.5% among 360,000;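 active means inhibition above a per-plate cutoff, the mean inhibition of test compounds on that plate plus 3 SD, cut at about 49% in these data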
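test system = CHO RD-HGA16 cells bearing hTAAR1 | replication = singlicate | controls = DMSO-only wells and EC80 β-PEA-stimulated wells | reagent = EC80 β-phenethylamine stimulus | read-out basis = percent inhibition of PEA-evoked calcium signal, max/basal emission ratio | schedule = seeding 17-24 h prior, 75-min 37 °C, 30-min RT dye loading | signal = kinetic Fluo-8 calcium fluorescence measurement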
GPR7 antagonist = blocks human GPR7 receptor signaling; P48145; GPR7-expressing cells, fluorescence antagonist assay; inhibition, % at 4.4 µM; hit rate 1.1% among 290,000; in the data active means inhibition above about 16%, passing the limit was not always enough;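 further: cells stimulated with the agonist NPW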
Target sequence (P48145 whole entry, looked up): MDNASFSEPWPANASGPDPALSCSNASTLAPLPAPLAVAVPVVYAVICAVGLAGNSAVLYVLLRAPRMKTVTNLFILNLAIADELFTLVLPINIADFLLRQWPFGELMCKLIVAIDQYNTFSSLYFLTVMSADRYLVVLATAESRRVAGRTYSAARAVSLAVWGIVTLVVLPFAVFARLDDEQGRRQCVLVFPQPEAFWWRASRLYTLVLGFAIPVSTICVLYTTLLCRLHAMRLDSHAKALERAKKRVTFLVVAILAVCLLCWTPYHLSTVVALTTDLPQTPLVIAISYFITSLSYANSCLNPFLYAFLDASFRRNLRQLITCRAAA
MPTP inh = inhibitors of mitochondrial permeability transition pore; isolated mouse mitochondria, Ca2+ swelling absorbance, 30 min; hit rate 1.4% among 360,000; inhibition, % at 10 µM; AID 602449;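 active means inhibition of 50% or more, scaled per plate between neutral and stimulator controls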
DAGLB inhibitor = blocks human DAGLB lipase activity; Q8NCG7; HEK293T DAGLB membrane lysate, EnzChek fluorogenic substrate; inhibition, % at 5.17 µM; hit rate 0.059% among 340,000; AID 504411; in the data active means inhibition above about 34%
TAAR1 ag confirm = confirmation of human TAAR1 agonists; AID 651783; hit rate 82% among 2,400; activation, % at 3 µM; shares compounds with TAAR1 ag; CHO RD-HGA16 TAAR1, Fluo-8 calcium fluorescence; scaled: DMSO 0%, maximal phenethylamine 100%;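 active means activation above a cutoff set at the run's mean compound activation plus 3 SD, cut at about 39% in these data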
Ga16 ag counter = nonselective agonist in parental cells, TAAR1 agonist counter-screen; activation, % at 3 µM; AID 651787; shares compounds with TAAR1 ag; hit rate 50% among 2,400; CHO-Ga16 parental, Fluo-8 calcium fluorescence; normalized to maximal ATP response, DMSO zero;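 active means activation above the run cutoff, the mean activation over all tested wells plus 3 SD, cut at about 12% in these data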
TAAR1 desens = counter-screen for human TAAR1 agonists: agonists that desensitize TAAR1. AID 651951. CHO RD-HGA16 hTAAR1, Fluo-8 calcium, beta-PEA response inhibition. shares compounds with TAAR1 ag. hit rate 46% among 2,400. inhibition, % at 3 µM;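 active means inhibition above the run cutoff, the mean inhibition of all test compounds plus 3 SD, cut at about 49% in these data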;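 further: beta-PEA stimulus applied at its EC80; loss of beta-PEA calcium signal after compound pretreatment read as receptor desensitization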
Ga16 nonsel ant = nonselective Ga16 antagonist in TAAR1 agonist counter-screen | CHO-Ga16 ATP-induced calcium, Fluo-8 fluorescence | AID 651952 | inhibition, % at 3 µM | hit rate 39% among 2,400 | shares compounds with TAAR1 ag;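 active means inhibition above the plate's mean compound inhibition plus 3 SD, computed per plate, cut at about 22% in these data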
Numbers stand for hits; n = inactive; x = not tested or not shown.

SMILES	TAAR1 ag	TAAR1 antag	GPR7 antagonist	MPTP inh	DAGLB inhibitor	TAAR1 ag confirm	Ga16 ag counter	TAAR1 desens	Ga16 nonsel ant
CN(C[C@@H](CC1CCCCC1)N(C[C@H](Cc1ccccc1)N(CCc1ccccc1)N=O)N=O)N=O	60	n	n	n	n	94	n	n	n
O=C(O)C1CC=C(Cl)CC1C(=O)NCC1OCCc2ccccc21 (centres undefined)	x	x	n	n	n	x	n	x	n
Cc1nnc(NC(=O)CSc2ncnc3c2cnn3-c2ccccc2C)s1	n	n	n	n	n	x	x	x	x
O=C(CSC1=NS(=O)(=O)c2cc(Cl)ccc2N1)NCCc1ccccc1	104.3	80.2	x	n	n	92.6	n	85.9	n
O=C(NN1C(=O)C2C3C=CC(C3)C2C1=O)c1ccccc1 (centres undefined)	n	n	n	n	n	x	x	x	x
Cc1c(C2Nc3ccccc3C2C)[nH]c2ccccc12 (centres undefined)	n	n	x	x	x	x	x	x	x
CC1(C(=O)NS(=O)(=O)c2ccc3c(c2)CCO3)CCN1C(=O)c1ccccc1CCc1ccccc1 (centres undefined)	n	n	x	n	x	x	x	x	x
NC(Cc1ccc(O)cc1)C(=O)NN=Cc1ccccc1O (centres undefined)	n	n	x	x	x	x	x	x	x
COc1ncnc2c1ncn2CCCNCC(C)c1ccccc1 (centres undefined)	64.7	n	x	n	n	81.1	n	50.4	n
CCC(C)(C)NC(=O)C(c1ccc(F)cc1)N(Cc1ccco1)C(=O)c1snc(C(N)=O)c1N (centres undefined)	n	n	n	n	n	x	x	x	x
CCN1CCN(c2nc3c(C)cccn3c(=O)c2C=C(C#N)C#N)CC1	n	n	n	n	n	x	x	x	x
CC(C)CCCCCCCCc1cccc(O)c1C(=O)O	130.3	97.7	x	x	x	113.5	88.9	104.2	91.7
CC(=NNC(=O)c1ccncc1)c1ccc2ccccc2c1O	167.2	76.0	x	n	n	72.2	153.5	54.0	78.5
CN(C)C(CNC(=O)c1ccc(NS(=O)(=O)c2ccc(F)cc2)cc1)c1ccco1 (centres undefined)	n	n	x	n	n	x	x	x	x
Cc1ccc(CN2CCC(c3cc(-c4ccc(Cl)cc4)n[nH]3)CC2)cc1	67.4	n	n	n	n	84.8	20.9	74.7	31.2
CCOc1ccc(-c2c(C(=O)N/N=C/c3ccco3)nnn2-c2nonc2N)cc1	92.2	n	n	n	n	63.8	48.6	n	n
COc1cccc(-c2ccc(NC(=O)C3CCCN(Cc4cnc(N(C)C)s4)C3)cc2)c1 (centres undefined)	63	n	n	n	n	64	33	n	n
CN(C)CCNC(=O)c1ccc(CS(=O)(=O)c2c(Cl)cccc2Cl)o1	n	n	n	n	n	x	x	x	x
CC(=O)Nc1nc(-c2ccc3c(c2)CCN3S(C)(=O)=O)cs1	n	n	n	n	n	x	x	x	x
COc1ccc(-c2[nH]c(-c3ccc(C)cc3)nc2SCC(=O)Nc2nccs2)cc1	n	n	n	n	n	x	x	x	x
COC(=O)C1(C(=O)OC)c2ncccc2N(S(=O)(=O)c2ccc(C)cc2)C1CC(=O)c1ccccc1 (centres undefined)	n	n	x	n	x	x	x	x	x
COC(=O)[C@]12C[C@H](CC(=O)NCc3cccc4ccccc34)C(=O)N(Cc3ccc4c(c3)OCO4)C1=C[C@H](C(C)(C)C)O[C@@H]2C	n	n	x	x	x	x	x	x	x
O=c1ccnc(NCCc2ccccc2)[nH]1	x	x	n	n	n	x	n	x	n
O=C(N[C@H](C(=O)N1CCC[C@H]1C(=O)NCCc1ccccc1Cl)C1CCCCC1)c1cccs1	x	x	x	x	x	x	n	x	n
O=C(Nc1ccccc1F)c1ccc(CNS(=O)(=O)c2cccc(C(F)(F)F)c2)cc1	46.3	n	n	n	n	n	16.4	n	n
SMILES	TAAR1 ag	TAAR1 antag	GPR7 antagonist	MPTP inh	DAGLB inhibitor	TAAR1 ag confirm	Ga16 ag counter	TAAR1 desens	Ga16 nonsel ant
CN1CCC(N2CCN(C3CN(Cc4cn(Cc5cccc(C(F)(F)F)c5)nn4)S(=O)(=O)C3)CC2)CC1 (centres undefined)	n	n	x	n	x	x	x	x	x
COC(=O)C1=C(C)N(Cc2ccccc2C(F)(F)F)C(=NCc2ccc(C(F)(F)F)cc2)NC1c1ccc(Cl)cc1 (centres undefined)	n	n	x	x	x	x	x	x	x
O=C(NCCc1ccccc1F)[C@@H]1CSC2c3ccccc3C(=O)N21 (some centres undefined)	59.6	n	n	n	n	65.1	n	n	n
Cc1cc(C)n(C(CC(=O)N2CCc3ccccc3C2)C(=O)O)n1 (centres undefined)	102.4	90.0	n	n	n	107.1	n	93.7	n
Cc1cccc(OCCCN2CCC(C(O)(c3ccccc3)c3ccccc3)CC2)c1	41	n	x	x	x	n	16	n	30
Cc1nccn1CC(=O)N/N=C/c1ccccc1O	59	n	n	n	n	63	n	n	n
N#CC1=C(N)OC2=C(CC/C2=C\c2ccccc2)C1c1ccccc1 (centres undefined)	64	71	n	n	n	46	69	67	77
Cc1cc([N+](=O)[O-])nn1CC(=O)N1CCc2ccccc2C1	61.2	n	n	n	n	44.6	n	n	n
CCn1cc(/C=N\NC(=O)Cc2ccc([N+](=O)[O-])cc2)c(C)n1	n	n	n	n	n	x	x	x	x
CCc1nc2ccc(C(=O)NCc3ccc(OC)cc3)cn2c1N(C)Cc1ccc(OC)cc1	n	n	x	n	x	x	x	x	x
O=C(C1=C(O)C(=O)N(CCc2ccccc2)C1c1ccncc1)c1cc2ccccc2o1 (centres undefined)	43.6	n	n	n	n	53.9	n	n	n
O=[N+]([O-])c1ccc(NCCOc2ccccc2Cl)nc1	n	n	n	n	n	x	x	x	x
CC(C)(C)C(=O)NC1=NN(c2c(Cl)cc(Cl)cc2Cl)C(=O)C1	n	n	n	n	n	x	x	x	x
Cn1c(CCN2CCCCC2)nc2cc(NC(=O)COc3ccc(Cl)cc3)ccc21	n	n	n	n	n	x	x	x	x
CCCc1cc(=O)[nH]c(NCCc2ccccc2)n1	n	n	n	n	n	x	x	x	x
O=C1OCC2=Nc3cccc4cccc(c34)N12	n	n	x	x	x	x	x	x	x
C=CCn1c(SCC(=O)NCCc2ccccc2)nnc1C(C)NC(=O)c1cccs1 (centres undefined)	49.1	n	n	n	n	65.7	n	n	n
CC1(c2ccc(OC(F)F)cc2)NC(=O)N(CC(=O)c2ccc3c(c2)OCO3)C1=O (centres undefined)	136	96	x	n	n	118	81	102	49
CN1CCN(C(c2ccc(C(F)(F)F)cc2)c2cc(Cl)c3cccnc3c2O)CC1 (centres undefined)	119	n	n	x	x	129	106	81	44
Cc1ccc(S(=O)(=O)N2CCOCC2)cc1C(=O)NCc1ccccn1	n	n	x	n	n	x	x	x	x
